MIC90 and Ratio data for 15 compounds are collected here from ChEMBL document CHEMBL4270565, “Design, synthesis and antimicrobial evaluation of propylene-tethered ciprofloxacin-isatin hybrids” (Eur J Med Chem, 2018).

Converted amounts (≈) assume the structure as drawn. Where only a bound is given, the exact number is not on record here.

As a reminder, the MIC90 is an inhibitory concentration at the 90% level, which refers to growth in some studies and to a panel of isolates in others.

One assay deals with Mycobacterium tuberculosis. As to the kind of experiment: Antimycobacterial activity against isoniazid/rifampicin/ethambutol-resistant Mycobacterium tuberculosis after 7 days. Type of assay: functional. Conditions: 168 h. In outline: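 Rapid direct susceptibility test in 48-well plates. Two-fold dilutions of compound from DMSO stocks were mixed with an equal volume of bacterial suspension. Medium-only wells served as growth controls and water-only wells as no-growth controls. Plates were sealed and held at 37 C in a humid box, and controls were checked at 3 days. MIC (90% growth inhibition) was read visually by high-magnification observation of the cells and re-read at 7 days.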
On to `CCO/N=C1\C(=O)N(CCCN2CCN(c3cc4c(cc3F)c(=O)c(C(=O)O)cn4C3CC3)CC2)c2ccccc21`, for which the MIC90 stood at 1 µg/mL (≈ 1.78 µM).

On to `CCO/N=C1\C(=O)N(CCCN2CCN(c3cc4c(cc3F)c(=O)c(C(=O)OCCCN3C(=O)/C(=N/OCC)c5ccccc53)cn4C3CC3)CC2)c2ccccc21`, for which the MIC90 was 64 µg/mL (≈ 80.8 µM). `O=C1C(=O)N(CCCOC(=O)c2cn(C3CC3)c3cc(N4CCN(CCCN5C(=O)C(=O)c6ccccc65)CC4)c(F)cc3c2=O)c2ccccc21` registered an MIC90 of 32 µg/mL (≈ 45.3 µM). On to `CO/N=C1\C(=O)N(CCCN2CCN(c3cc4c(cc3F)c(=O)c(C(=O)O)cn4C3CC3)CC2)c2ccc(C)cc21`, for which the MIC90 is 1 µg/mL (≈ 1.78 µM). Still for that read-out and setting: next, `Cc1ccc2c(c1)C(=O)C(=O)N2CCCOC(=O)c1cn(C2CC2)c2cc(N3CCN(CCCN4C(=O)C(=O)c5cc(C)ccc54)CC3)c(F)cc2c1=O`: 32 µg/mL (≈ 43.6 µM); `CO[C@H]1/C=C/O[C@@]2(C)Oc3c(C)c(O)c4c(O)c(c(/C=N/N5CCN(C)CC5)c(O)c4c3C2=O)NC(=O)/C(C)=C\C=C\[C@H](C)[C@H](O)[C@@H](C)[C@@H](O)[C@@H](C)[C@H](OC(C)=O)[C@@H]1C` [RIFAMPIN]: 32 µg/mL (≈ 38.9 µM). Compound `Cc1ccc2c(c1)C(=O)C(=O)N2CCCN1CCN(c2cc3c(cc2F)c(=O)c(C(=O)O)cn3C2CC2)CC1` returned an MIC90 of 0.5 µg/mL (≈ 0.939 µM). As to `CO/N=C1\C(=O)N(CCCN2CCN(c3cc4c(cc3F)c(=O)c(C(=O)O)cn4C3CC3)CC2)c2ccccc21`, the MIC90 was determined as 2 µg/mL (≈ 3.65 µM). The same measure, in the same setting: as for `O=C(O)c1cn(C2CC2)c2cc(N3CCNCC3)c(F)cc2c1=O` [CIPROFLOXACIN], the figure is 2 µg/mL (≈ 6.04 µM); as for `CCO/N=C1\C(=O)N(CCCN2CCN(c3cc4c(cc3F)c(=O)c(C(=O)O)cn4C3CC3)CC2)c2ccc(C)cc21`, 4 µg/mL (≈ 6.95 µM); as for `CCO/N=C1\C(=O)N(CCCN2CCN(c3cc4c(cc3F)c(=O)c(C(=O)OCCCN3C(=O)/C(=N/OCC)c5cc(C)ccc53)cn4C3CC3)CC2)c2ccc(C)cc21`, 64 µg/mL (≈ 78.1 µM). The same measure, in the same setting: next, `CO/N=C1\C(=O)N(CCCN2CCN(c3cc4c(cc3F)c(=O)c(C(=O)OCCCN3C(=O)/C(=N/OC)c5cc(C)ccc53)cn4C3CC3)CC2)c2ccc(C)cc21`: 32 µg/mL (≈ 40.4 µM); `O=C1C(=O)N(CCCN2CCN(c3cc4c(cc3F)c(=O)c(C(=O)O)cn4C3CC3)CC2)c2ccccc21`: 0.5 µg/mL (≈ 0.964 µM); `NNC(=O)c1ccncc1` [ISONIAZID]: over 128 µg/mL. Same read-out and setting: as for `CO/N=C1\C(=O)N(CCCN2CCN(c3cc4c(cc3F)c(=O)c(C(=O)OCCCN3C(=O)/C(=N/OC)c5ccccc53)cn4C3CC3)CC2)c2ccccc21`, the figure is 64 µg/mL (≈ 83.8 µM).

For another assay, the system named is Mycobacterium tuberculosis. As to the kind of experiment: Potency index, ratio of ciprofloxacin MIC90 to compound MIC90 for isoniazid/rifampicin/ethambutol-resistant Mycobacterium tuberculosis after 7 days.
Details: not given
Type of assay: functional.
As for `Cc1ccc2c(c1)C(=O)C(=O)N2CCCN1CCN(c2cc3c(cc2F)c(=O)c(C(=O)O)cn3C2CC2)CC1`, the Ratio entry was “>=4 - 256”.

The subject of a further assay is Mycobacterium tuberculosis. As to the kind of experiment: Potency index, ratio of rifampicin MIC90 to compound MIC90 for isoniazid/rifampicin/ethambutol-resistant Mycobacterium tuberculosis after 7 days.
Details: not given
It counts as functional.
Take `Cc1ccc2c(c1)C(=O)C(=O)N2CCCN1CCN(c2cc3c(cc2F)c(=O)c(C(=O)O)cn3C2CC2)CC1`: the Ratio result is “>=4 - 256”.

Another assay deals with Mycobacterium tuberculosis. As to the kind of experiment: Potency index, ratio of isoniazid MIC90 to compound MIC90 for isoniazid/rifampicin/ethambutol-resistant Mycobacterium tuberculosis after 7 days. It counts as functional.
Details: not given
Turning to `Cc1ccc2c(c1)C(=O)C(=O)N2CCCN1CCN(c2cc3c(cc2F)c(=O)c(C(=O)O)cn3C2CC2)CC1`, the Ratio entry is “>=4 - 256”.
